In ChEMBL document CHEMBL5678817, “FTBMT, a Novel and Selective GPR52 Agonist, Demonstrates Antipsychotic-Like and Procognitive Effects in Rodents, Revealing a Potential Therapeutic Agent for Schizophrenia” (J Pharmacol Exp Ther, 2017):
Active and inactive are the calls of the source. No cut-off for these calls is given here.

Experiments:
Mus musculus = experiment: Antipsychotic activity in methamphetamine-induced hyperactivity in ICR mouse assessed as minimum effective dose administered orally; format: functional; conditions: route po, read-out: MED
Rattus norvegicus = experiment: Effect on prolactin level in Wistar rat at 1 mg/kg, po […] by immunoassay; format: functional, organism-based
Procedure, shortened: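 Male Wistar rats (7 weeks) dosed orally (haloperidol 1 mg/kg among arms) or vehicle. Trunk blood taken into EDTA 1 h later and centrifuged 1600 g, 20 min, 4 °C. Plasma prolactin measured by rat prolactin enzyme immunoassay; n = 4.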

Q: `Cc1cc2c(s1)Nc1ccccc1N=C2N1CCN(C)CC1` [OLANZAPINE] was tested. Which minimal effective dose (Mus musculus) did it give?
A: 1 mg/kg

Q: How did the Activity (Rattus norvegicus) turn out when `O=C(CCCN1CCC(O)(c2ccc(Cl)cc2)CC1)c1ccc(F)cc1` was run?
A: Active
